Results on one compound are retold here after ChEMBL document CHEMBL1144149, “DNA polymerase beta inhibitors from Tetracera boiviniana” (J Nat Prod, 1999).

As usually defined, the inhibition is the share of the control response that was lost under treatment. A low value points to a weak effect.

One test relates to P388D1. Kind of test: Potentiation of 75 nM bleomycin induced cytotoxicity in mouse P388D1 cells at 10 uM assessed as cell viability after 6 hrs by trypan blue exclusion assay. Type of test: functional. The procedure, abridged:
(§1)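 P-388D1 suspension cells were grown in DMEM (4500 mg glucose/L) with 10% donor horse serum and antibiotics at 37 °C in 5% CO2. Cells at ca. 5 × 10^5 cells/mL were stabilized for 1 h, then exposed to compound alone or together with 75 nM bleomycin (blenoxane) for 6 h. Final DMSO was 0.25%. Viability was read by trypan blue exclusion as % of control.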

Test [1] addresses DNA polymerase beta (Rattus norvegicus) (UniProt P06766). As to conditions: 10 ug/mL.
The nature of test [2]: Cytotoxicity against mouse P388D1 cells at 10 uM after 6 hrs by trypan blue exclusion assay. Type of test: functional. The procedure, abridged: as §1
Test [3] concerns the target DNA polymerase beta (Rattus norvegicus) (UniProt P06766). As to conditions: 50 ug/mL.

Regarding `C=C(C)[C@@H]1CC[C@]2(C(=O)O)CC[C@]3(C)[C@H](CC[C@@H]4[C@@]5(C)CC[C@H](O)C(C)(C)[C@@H]5CC[C@]43C)[C@@H]12` [BETULINIC ACID], the Activity amounted to 70% in the test on P388D1 and 99% in test [2]. For the same compound, the values for the inhibition in test [1] and in test [3] were 63% and 96%, respectively.
